Measurements from paper PMC6081960 (Bioorganic & medicinal chemistry letters, 2018).

Assays:
RAJI cells = experiment: St. Jude cancer cell line panel, RAJI; assay type: cell-based; settings: Burkitt's lymphoma; confidence intervals in parentheses; NA: not active
Procedure, shortened: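 RAJI Burkitt's lymphoma cells, FAB L3 subtype, served as the panel's single lymphoma line. Screened together with four ALL lines and mouse CPC300 choroid plexus carcinoma cells at St. Jude.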

NALM16 cells = experiment: St. Jude cancer cell line panel, NALM16; assay type: cell-based, human; settings: ALL cell line; confidence intervals in parentheses; NA: not active
Procedure, shortened: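 Human ALL line NALM16, derived from the peripheral blood of a child at relapse in 1977. Carries a near-haploid karyotype. Tested in a St. Jude screening panel alongside three other ALL lines, one lymphoma line and mouse choroid plexus carcinoma CPC300 cells.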

REH cells = experiment: St. Jude cancer cell line panel, REH; assay type: cell-based, human; settings: precursor B-cell ALL; confidence intervals in parentheses; NA: not active
Procedure, shortened: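 REH: patient-derived precursor B-cell ALL line that expresses only wild-type MLL and wild-type AF4. Screened in a St. Jude panel with other ALL lines, a lymphoma line and mouse CPC300 cells.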

CSc1ccc(/C=C2/C(C)=C(CC(=O)NCCN(C)C)c3cc(F)ccc32)cc1 [SSA, sulindac sulfide amide]
no activity: EC50 RAJI (RAJI cells) | EC50 NALM16 (NALM16 cells) | EC50 REH (REH cells)
